Experimental data taken from ChEMBL document CHEMBL2311431, “Synthesis and biological evaluation of some 5-arylidene-2-(1,3-thiazol-2-ylimino)-1,3-thiazolidin-4-ones as dual anti-inflammatory/antimicrobial agents” (Bioorg Med Chem, 2013).
Values after ≈ are worked out from the molar mass of the structure shown.

How the values were obtained:
Mus musculus [1] = assay: Acute toxicity in AKR mouse up to 0.5 mmol/kg, ip; format: organism-based; conditions: in vivo
Mus musculus [2] = assay: Antiinflammatory activity in AKR mouse assessed as inhibition of carrageenan-induced paw edema at 0.01 mmol/kg, ip measured after 3.5 hrs of carrageenan-challenge; format: functional
How it was run: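 AKR mice of both sexes (pregnant females excluded), 6-10 per group, fasted during the experiment. Edema induced by intradermal 0.05 mL of 2% carrageenin into the right hind paw. Compound given at 0.01 mmol/kg ip, suspended in water with Tween-80, at the same time as carrageenin.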

[3] = target: T1, Prostaglandin G/H synthase 1 (Ovis aries) (UniProt P05979); assay: Inhibition of ovine COX1 assessed as inhibition of PGF2a production by enzyme immunoassay; design: concentration or dose not given beside the values; conditions: concentration not given here
T1 sequence (whole entry): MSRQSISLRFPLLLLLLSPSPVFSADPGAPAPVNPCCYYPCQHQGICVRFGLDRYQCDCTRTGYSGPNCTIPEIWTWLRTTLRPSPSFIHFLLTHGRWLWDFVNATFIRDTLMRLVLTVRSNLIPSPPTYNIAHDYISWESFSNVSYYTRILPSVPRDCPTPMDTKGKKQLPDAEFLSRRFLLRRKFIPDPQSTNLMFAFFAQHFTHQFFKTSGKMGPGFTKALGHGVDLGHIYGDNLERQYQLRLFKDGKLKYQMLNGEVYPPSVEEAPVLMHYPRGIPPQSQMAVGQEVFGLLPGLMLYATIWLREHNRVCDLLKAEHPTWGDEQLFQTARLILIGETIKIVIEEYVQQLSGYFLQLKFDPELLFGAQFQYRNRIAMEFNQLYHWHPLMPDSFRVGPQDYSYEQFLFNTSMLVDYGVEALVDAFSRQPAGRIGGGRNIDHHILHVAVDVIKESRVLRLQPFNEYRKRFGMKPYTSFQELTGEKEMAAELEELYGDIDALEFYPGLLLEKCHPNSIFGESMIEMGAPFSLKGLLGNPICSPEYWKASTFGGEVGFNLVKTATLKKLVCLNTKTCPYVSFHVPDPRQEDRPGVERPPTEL
How it was run: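 Ovine COX-1 from a commercial screening kit, tested with 0.1 µM arachidonic acid, which is below the saturating level. COX-derived PGH2 is reduced by SnCl2 to PGF2a, quantified by enzyme immunoassay with a broad prostaglandin antibody. At least triplicate.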

[4] = (§1) Inhibition of soybean lipoxygenase assessed as inhibition of sodium linolate conversion to 13-hydroperoxylinoleic acid after 4 mins by spectrophotometry; design: species or system Glycine max; conditions: read-out: IC50
Glycine max = assay: as §1
Aspergillus niger [5] = assay: Fungicidal activity against Aspergillus niger ATCC 6275 after 72 hrs by serial subcultivation method; format: functional; conditions: ATCC 6275, 72 h
Aspergillus niger [6] = assay: Antifungal activity against Aspergillus niger ATCC 6275 after 72 hrs by serial dilution technique; format: functional; conditions: ATCC 6275, 72 h
How it was run: (§2)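 Serial dilution in malt broth; compounds from 1 mg/ml stocks in 5% DMSO; 72 h at 28 °C. MIC is the lowest concentration with no visible growth under a binocular microscope. Run in duplicate, repeated three times.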

Aspergillus fumigatus [7] = assay: Fungicidal activity against Aspergillus fumigatus after 72 hrs by serial subcultivation method; format: functional
Aspergillus flavus [8] = assay: Fungicidal activity against Aspergillus flavus ATCC 9643 after 72 hrs by serial subcultivation method; format: functional; conditions: ATCC 9643, 72 h
Trichoderma viride [9] = assay: Fungicidal activity against Trichoderma viride IAM 5061 after 72 hrs by serial subcultivation method; format: functional; conditions: IAM 5061, 72 h
Penicillium ochrochloron [10] = assay: Fungicidal activity against Penicillium ochrochloron ATCC 9112 after 72 hrs by serial subcultivation method; format: functional; conditions: ATCC 9112, 72 h
Aspergillus flavus [11] = assay: Antifungal activity against Aspergillus flavus ATCC 9643 after 72 hrs by serial dilution technique; format: functional; conditions: ATCC 9643, 72 h; how it was run: as §2
Talaromyces funiculosus [12] = assay: Fungicidal activity against Penicillium funiculosum ATCC 36839 after 72 hrs by serial subcultivation method; format: functional; conditions: ATCC 36839, 72 h
Aspergillus fumigatus [13] = assay: Antifungal activity against Aspergillus fumigatus after 72 hrs by serial dilution technique; format: functional; how it was run: as §2
Trichoderma viride [14] = assay: Antifungal activity against Trichoderma viride IAM 5061 after 72 hrs by serial dilution technique; format: functional; conditions: IAM 5061, 72 h; how it was run: as §2
Penicillium ochrochloron [15] = assay: Antifungal activity against Penicillium ochrochloron ATCC 9112 after 72 hrs by serial dilution technique; format: functional; conditions: ATCC 9112, 72 h; how it was run: as §2
Talaromyces funiculosus [16] = assay: Antifungal activity against Penicillium funiculosum ATCC 36839 after 72 hrs by serial dilution technique; format: functional; conditions: ATCC 36839, 72 h; how it was run: as §2
Escherichia coli [17] = assay: Bactericidal activity against Escherichia coli ATCC 35210 after 72 hrs by serial subcultivation method; format: functional; conditions: ATCC 35210, 72 h
Pseudomonas aeruginosa [18] = assay: Bactericidal activity against Pseudomonas aeruginosa ATCC 27853 after 72 hrs by serial subcultivation method; format: functional; conditions: ATCC 27853, 72 h
Listeria monocytogenes [19] = assay: Bactericidal activity against Listeria monocytogenes NCTC 7973 after 72 hrs by serial subcultivation method; format: functional; conditions: NCTC 7973, 72 h
Bacillus cereus [20] = assay: Bactericidal activity against Bacillus cereus clinical isolate after 72 hrs by serial subcultivation method; format: functional
Micrococcus flavus [21] = assay: Bactericidal activity against Micrococcus flavus ATCC 10240 after 72 hrs by serial subcultivation method; format: functional; conditions: ATCC 10240, 72 h
Staphylococcus aureus [22] = assay: Bactericidal activity against Staphylococcus aureus ATCC 6538 after 72 hrs by serial subcultivation method; format: functional; conditions: ATCC 6538, 72 h
Escherichia coli [23] = assay: Antibacterial activity against Escherichia coli ATCC 35210 after 24 hr by microdilution test; format: functional; conditions: ATCC 35210, 24 h
How it was run: (§3)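 Broth microdilution in LB medium, about 1.0×10^4 cfu per well; compounds from 1 mg/ml stocks in 5% DMSO. Incubated 24 h. MIC is the lowest concentration with no visible growth under a binocular microscope. Run in duplicate, repeated three times.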

Listeria monocytogenes [24] = assay: Antibacterial activity against Listeria monocytogenes NCTC 7973 after 24 hr by microdilution test; format: functional; conditions: NCTC 7973, 24 h; how it was run: as §3
Pseudomonas aeruginosa [25] = assay: Antibacterial activity against Pseudomonas aeruginosa ATCC 27853 after 24 hr by microdilution test; format: functional; conditions: ATCC 27853, 24 h; how it was run: as §3
Micrococcus flavus [26] = assay: Antibacterial activity against Micrococcus flavus ATCC 10240 after 24 hr by microdilution test; format: functional; conditions: ATCC 10240, 24 h; how it was run: as §3
Bacillus cereus [27] = assay: Antibacterial activity against Bacillus cereus clinical isolate after 24 hr by microdilution test; format: functional; how it was run: as §3
Staphylococcus aureus [28] = assay: Antibacterial activity against Staphylococcus aureus ATCC 6538 after 24 hr by microdilution test; format: functional; conditions: ATCC 6538, 24 h; how it was run: as §3

Compound	Activity (Mus musculus [1])	inhibition in vivo at 10 µmol/kg (Mus musculus [2]) [%]	inhibition [3] [%]	IC50 [4] [µM]	MFC (Aspergillus niger [5]) [µM]	MIC (Aspergillus niger [6]) [µM]	MFC (Aspergillus fumigatus [7]) [µM]	MFC (Aspergillus flavus [8]) [µM]	MFC (Trichoderma viride [9]) [µM]	MFC (Penicillium ochrochloron [10]) [µM]	MIC (Aspergillus flavus [11]) [µM]	MFC (Talaromyces funiculosus [12]) [µM]	MIC (Aspergillus fumigatus [13]) [µM]	MIC (Trichoderma viride [14]) [µM]	MIC (Penicillium ochrochloron [15]) [µM]	MIC (Talaromyces funiculosus [16]) [µM]	MBC (Escherichia coli [17]) [µM]	MBC (Pseudomonas aeruginosa [18]) [µM]	MBC (Listeria monocytogenes [19]) [µM]	MBC (Bacillus cereus [20]) [µM]	further results
O=C1N/C(=N\c2nccs2)S/C1=C\c1ccc(F)cc1	Non-toxic	65.6	44	> 150	65.4 (≈ 20 µg/mL)	32.7 (≈ 9.99 µg/mL)	65.4 (≈ 20 µg/mL)	81.9 (≈ 25 µg/mL)	65.4 (≈ 20 µg/mL)	65.4 (≈ 20 µg/mL)	65.4 (≈ 20 µg/mL)	65.4 (≈ 20 µg/mL)	49.1 (≈ 15 µg/mL)	32.7 (≈ 9.99 µg/mL)	32.7 (≈ 9.99 µg/mL)	32.7 (≈ 9.99 µg/mL)	65.4 (≈ 20 µg/mL)	65.4 (≈ 20 µg/mL)	98.2 (≈ 30 µg/mL)	32.7 (≈ 9.99 µg/mL)	inhibition (Glycine max): 35%; MBC (Micrococcus flavus [21]): 81.9 µM (≈ 25 µg/mL); MBC (Staphylococcus aureus [22]): 65.4 µM (≈ 20 µg/mL); MIC (Escherichia coli [23]): 32.7 µM (≈ 9.99 µg/mL); MIC (Listeria monocytogenes [24]): 81.9 µM (≈ 25 µg/mL); MIC (Pseudomonas aeruginosa [25]): 32.7 µM (≈ 9.99 µg/mL); MIC (Micrococcus flavus [26]): 65.4 µM (≈ 20 µg/mL); MIC (Bacillus cereus [27]): 24.6 µM (≈ 7.51 µg/mL); MIC (Staphylococcus aureus [28]): 32.7 µM (≈ 9.99 µg/mL)
CN(C)c1ccc(/C=C2\S/C(=N/c3nccs3)NC2=O)cc1	Non-toxic	67.3	50	95	15.2 (≈ 5.02 µg/mL)	15.2 (≈ 5.02 µg/mL)	15.2 (≈ 5.02 µg/mL)	15.2 (≈ 5.02 µg/mL)	15.2 (≈ 5.02 µg/mL)	15.2 (≈ 5.02 µg/mL)	15.2 (≈ 5.02 µg/mL)	15.2 (≈ 5.02 µg/mL)	15.2 (≈ 5.02 µg/mL)	7.6 (≈ 2.51 µg/mL)	7.6 (≈ 2.51 µg/mL)	7.6 (≈ 2.51 µg/mL)	15.2 (≈ 5.02 µg/mL)	60.6 (≈ 20 µg/mL)	60.6 (≈ 20 µg/mL)	15.2 (≈ 5.02 µg/mL)	MBC (Micrococcus flavus [21]): 15.2 µM (≈ 5.02 µg/mL); MBC (Staphylococcus aureus [22]): 60.6 µM (≈ 20 µg/mL); MIC (Escherichia coli [23]): 7.6 µM (≈ 2.51 µg/mL); MIC (Listeria monocytogenes [24]): 30.3 µM (≈ 10 µg/mL); MIC (Pseudomonas aeruginosa [25]): 30.3 µM (≈ 10 µg/mL); MIC (Micrococcus flavus [26]): 7.6 µM (≈ 2.51 µg/mL); MIC (Bacillus cereus [27]): 7.6 µM (≈ 2.51 µg/mL); MIC (Staphylococcus aureus [28]): 30.3 µM (≈ 10 µg/mL)
